Results taken from ChEMBL document CHEMBL1140516, “Dual-acting agents that possess reversing resistance and anticancer activities: Design, synthesis, MES-SA/Dx5 cell assay, and SAR of Benzyl 1,2,3,5,11,11a-hexahydro-3,3-dimethyl-1-oxo-6H-imidazo[3',4':1,2]pyridin[3,4-b]indol-2-substitutedacetates” (Bioorg Med Chem, 2007).

Assay: Growth inhibition of doxorubicin-sensitive human MES-SA cells after 48 hrs by MTT assay
Assay type: functional, cell-based
Details: not given
Outline: (§1)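 MES-SA or MES-SA/Dx5 cells in exponential growth were seeded at 1×10^5/mL in McCoy's 5A with 10% FCS, penicillin and streptomycin on poly-L-lysine-coated plates and held 4 h at 37 °C, 5% CO2. Doxorubicin was then added at final 0.04–10.00 µM (serial halving) for 48 h. Read-out was MTT, with dried formazan dissolved in DMSO and absorbance read. Survival% = (treated−blank)/(control−blank), and IC50 was taken from the survival–concentration plot.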
`COc1cccc2c1C(=O)c1c(O)c3c(c(O)c1C2=O)C[C@@](O)(C(=O)CO)C[C@@H]3O[C@H]1C[C@H](N)[C@H](O)[C@H](C)O1` [DOXORUBICIN] showed an IC50 of 0.347 µM.

Assay: Growth inhibition of doxorubicin-resistant human MES-SA/Dx5 cells at 1.0 uM after 48 hrs by MTT assay
Assay type: functional
Details: MES-SA/Dx5, 48 h
Outline: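 Exponential-phase MES-SA/Dx5 cells were seeded at 1×10^5/mL in McCoy's 5A with 10% FCS and penicillin/streptomycin on poly-L-lysine-coated wells and preincubated 4 h at 37 °C under 5% CO2. Compound was added in medium as a 1 µmol/L solution and cells were grown 48 h. In the MTT read-out, DMSO-dissolved formazan absorbance was measured. Inhibition% = 1 − (drug−blank)/(control−blank), with untreated cells as control and a cell-free blank.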
In the case of `CC(C)[C@@H](C(=O)OCc1ccccc1)N1C(=O)[C@@H]2Cc3c([nH]c4ccccc34)CN2C1(C)C`, the inhibition at 1 µM is reported as 0%. `CCC(C)[C@@H](C(=O)OCc1ccccc1)N1C(=O)[C@@H]2Cc3c([nH]c4ccccc34)CN2C1(C)C` (stereo partly specified) showed an inhibition at 1 µM of 0%. `CC1(C)N2Cc3[nH]c4ccccc4c3C[C@H]2C(=O)N1[C@@H](CC(=O)OCc1ccccc1)C(=O)OCc1ccccc1` gave an inhibition at 1 µM of 31.2%. Compound `CC(C)C[C@@H](C(=O)OCc1ccccc1)N1C(=O)[C@@H]2Cc3c([nH]c4ccccc34)CN2C1(C)C` has an inhibition at 1 µM of 38.9%. `CC1(C)N2Cc3[nH]c4ccccc4c3C[C@H]2C(=O)N1[C@@H](CC(N)=O)C(=O)OCc1ccccc1` showed an inhibition at 1 µM of 0%. `CC1(C)N2Cc3[nH]c4ccccc4c3C[C@H]2C(=O)N1[C@@H](Cc1ccc(O)cc1)C(=O)OCc1ccccc1` showed an inhibition at 1 µM of 0%. For `C[C@@H](C(=O)OCc1ccccc1)N1C(=O)[C@@H]2Cc3c([nH]c4ccccc34)CN2C1(C)C`, the inhibition at 1 µM was 0%. `CC1(C)N(CC(=O)OCc2ccccc2)C(=O)[C@@H]2Cc3c([nH]c4ccccc34)CN21` gave an inhibition at 1 µM of 0%. Compound `CC1(C)N2Cc3[nH]c4ccccc4c3C[C@H]2C(=O)N1[C@@H](Cc1ccccc1)C(=O)OCc1ccccc1` has an inhibition at 1 µM of 31.2%. Work on `CC1(C)N2Cc3[nH]c4ccccc4c3C[C@H]2C(=O)N1[C@@H](COCc1ccccc1)C(=O)OCc1ccccc1` yielded an inhibition at 1 µM of 0%. `CC1(C)N2Cc3[nH]c4ccccc4c3C[C@H]2C(=O)N1[C@@H](CCCCNC(=O)OCc1ccccc1)C(=O)OCc1ccccc1` showed an inhibition at 1 µM of 0%. Compound `CC1(C)N2Cc3[nH]c4ccccc4c3C[C@H]2C(=O)N1[C@@H](CCC(N)=O)C(=O)OCc1ccccc1` has an inhibition at 1 µM of 0%. With `CC1(C)N2Cc3[nH]c4ccccc4c3C[C@H]2C(=O)N1[C@@H](Cc1c[nH]c2ccccc12)C(=O)OCc1ccccc1` the inhibition at 1 µM was 0%. Work on `CC1(C)N2Cc3[nH]c4ccccc4c3C[C@H]2C(=O)N1[C@@H](CCC(=O)OCc1ccccc1)C(=O)OCc1ccccc1` yielded an inhibition at 1 µM of 13.4%.

Assay: Growth inhibition of doxorubicin-resistant human MES-SA/Dx5 cells after 48 hrs by MTT assay
Assay type: functional, cell-based
Details: MES-SA/Dx5, 48 h
Outline: as §1
Compound `COc1cccc2c1C(=O)c1c(O)c3c(c(O)c1C2=O)C[C@@](O)(C(=O)CO)C[C@@H]3O[C@H]1C[C@H](N)[C@H](O)[C@H](C)O1` [DOXORUBICIN] has an IC50 of 1.55 µM.
